In brackets after ≈: the same amount, converted by molar mass. Values belong to the molecule of their own block, whether it stands above or below them.
Columns and labels:
[1] = Stability in pH 3.1 solution assessed as half-life at 37 degC; format: physicochemical
[2] = Stability in pH 1 solution assessed as half-life at 37 degC; format: physicochemical
[3] = Stability in pH 7.4 solution assessed as half-life at 37 degC; format: physicochemical
[4] = Chemical stability of the compound in acidic pH solution; format: physicochemical
[5] = Chemical stability of the compound in neutral pH solution; format: physicochemical
[6] = Chemical Stability of the compound in pH 1 solution; format: physicochemical; details: buffer
Rattus norvegicus [7] = assay: Inhibition of LPS-induced TNFalpha level in Lewis rat at 0.03 to 10 mg/kg, po dosed 1 hr before LPS challenge and measured 90 mins post LPS challenge by ELISA method; format: functional
Method in brief: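 Male Lewis rats (200-250 g) dosed orally 1 h before IP injection of 10ug E. coli O111:B4 LPS in 1.0 mL sterile saline; prodrug as suspension in 0.75% Methocel, 0.1% Tween 80, parent in PEG 300, controls given vehicle. Blood taken 90 min after LPS; serum TNF measured by ELISA; ED50 expressed as parent equivalent.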

[8] = AUC in Sprague-Dawley rat at 10 mg/kg, po after 24 hrs by LC/MS/MS method; format: ADME, organism-based; parameters: time < 24 hr, dose 10 mg/kg, route oral; details: in vivo
Rattus norvegicus [9] = assay: Inhibition of paw swelling in Lewis rat adjuvant arthritis model assessed as reduction in hind paw volume at 1 mg/kg, po bid beginning on day 11 post adjuvant challenge by volume displacement plethysmometry method relative to control; format: functional; details: 264 h
Method in brief: (§1)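 Male Lewis rats given complete Freund's adjuvant on day 1; from day 11 compounds dosed orally BID in 0.5 mL vehicle (prodrug as aqueous suspension in 0.75% Methocel, 0.1% Tween 80; parent in PEG 300). Paw volume measured 3 times per week for rest of study; paw swelling inhibition reported.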

[10] = Cmax in Sprague-Dawley rat at 10 mg/kg, po after 24 hrs by LC/MS/MS method; format: ADME, organism-based; parameters: dose 10 mg/kg, route oral; details: in vivo
[11] = AUC in cynomolgus monkey at 10 mg/kg, po after 24 hrs by LC/MS/MS method; format: ADME, organism-based, Macaca fascicularis; parameters: dose 10 mg/kg, time < 24 hr, route oral; details: in vivo
[12] = Bioavailability in Sprague-Dawley rat at 10 mg/kg, po after 24 hrs by LC/MS/MS method; format: ADME, organism-based; details: in vivo
Rattus norvegicus [13] = assay: Inhibition of paw swelling in Lewis rat adjuvant arthritis model assessed as reduction in hind paw volume at 3 mg/kg, po bid beginning on day 11 post adjuvant challenge by volume displacement plethysmometry method relative to control; format: functional; details: 264 h; method in brief: as §1
[14] = Bioavailability in cynomolgus monkey at 10 mg/kg, po after 24 hrs by LC/MS/MS method; format: ADME, organism-based, Macaca fascicularis; details: in vivo
[15] = AUC (0 to 24 hrs) in Lewis rat adjuvant arthritis model at 3 mg/kg, po bid beginning on day 11 post adjuvant challenge; format: ADME, organism-based; parameters: dose 3 mg/kg, time < 24 hr, route oral; details: in vivo
[16] = Solubility in pH 6.5 solution; details: buffer
Rattus norvegicus [17] = assay: Bioavailability in Sprague-Dawley rat at 100 mg/kg, po after 24 hrs by LC/MS/MS method; format: ADME, organism-based; details: in vivo
[18] = Cmax in Sprague-Dawley rat at 1 mg/kg, po after 24 hrs by LC/MS/MS method; format: ADME, organism-based; parameters: dose 1 mg/kg, route oral; details: in vivo
[19] = Solubility in pH 1.2 solution; details: buffer
[20] = Cmax in Sprague-Dawley rat at 100 mg/kg, po after 24 hrs by LC/MS/MS method; format: ADME, organism-based; parameters: dose 100 mg/kg, route oral; details: in vivo
[21] = AUC in Sprague-Dawley rat at 100 mg/kg, po after 24 hrs by LC/MS/MS method; format: ADME, organism-based; parameters: time < 24 hr, dose 100 mg/kg, route oral; details: in vivo
Caco-2 [22] = assay: Drug level in basal side of human Caco2 cells assessed as BMS-582949 level incubated at 37 degC for 2 hrs; format: ADME, cell-based; details: caco-2, 2 h
Method in brief: (§2)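 Compounds loaded on apical side of Caco-2 monolayers and incubated at 37 °C for 2 h; prodrug, intermediate and parent measured on apical and basal sides.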

[23] = Cmax in cynomolgus monkey at 10 mg/kg, po after 24 hrs by LC/MS/MS method; format: ADME, organism-based, Macaca fascicularis; parameters: dose 10 mg/kg, route oral; details: in vivo
[24] = AUC (0 to 24 hrs) in Lewis rat adjuvant arthritis model at 1 mg/kg, po bid beginning on day 11 post adjuvant challenge; format: ADME, organism-based; parameters: dose 1 mg/kg, time < 24 hr, route oral; details: in vivo
Caco-2 [25] = assay: Drug level in apical side of human Caco2 cells assessed as BMS-582949 level incubated at 37 degC for 2 hrs; format: ADME, cell-based; details: caco-2, 2 h; method in brief: as §2
[26] = Bioavailability in Sprague-Dawley rat at 1 mg/kg, po after 24 hrs by LC/MS/MS method; format: ADME, organism-based; details: in vivo
[27] = AUC in Sprague-Dawley rat at 1 mg/kg, po after 24 hrs by LC/MS/MS method; format: ADME, organism-based; parameters: time < 24 hr, dose 1 mg/kg, route oral; details: in vivo
Caco-2 [28] = assay: Drug level in apical side of human Caco2 cells incubated at 37 degC for 2 hrs; format: ADME, cell-based; details: caco-2, 2 h; method in brief: as §2
[29] = Chemical stability of the compound in pH 7.4 potassium phosphate buffer at 10 uM incubated for 0.5 hrs by LC/MS/MS method; format: physicochemical; details: read-out: Stability
Method in brief: (§3)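 Compound at 10 µM in 89 mM potassium phosphate buffer, pH 7.4, 37 °C, incubated with or without porcine liver esterase; started by compound addition, aliquots at 0, 15, 30, 60 min, acetonitrile added, centrifuged at 4 °C, remaining compound measured by LC/MS/MS.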

[30] = Chemical stability of the compound in pH 7.4 potassium phosphate buffer at 10 uM incubated for 1 hr by LC/MS/MS method; format: physicochemical; details: read-out: Stability; method in brief: as §3
Liver carboxylesterase [31] = target: T1, Liver carboxylesterase (Sus scrofa, UniProt Q29550); assay: Stability assessed as porcine liver esterase-mediated drug degradation by measuring compound remaining level in pH 7.4 potassium phosphate buffer at 10 uM incubated for 0.5 hrs by LC/MS/MS; format: ADME, tissue-based; details: pig, read-out: Stability
T1 sequence (Q29550 whole entry): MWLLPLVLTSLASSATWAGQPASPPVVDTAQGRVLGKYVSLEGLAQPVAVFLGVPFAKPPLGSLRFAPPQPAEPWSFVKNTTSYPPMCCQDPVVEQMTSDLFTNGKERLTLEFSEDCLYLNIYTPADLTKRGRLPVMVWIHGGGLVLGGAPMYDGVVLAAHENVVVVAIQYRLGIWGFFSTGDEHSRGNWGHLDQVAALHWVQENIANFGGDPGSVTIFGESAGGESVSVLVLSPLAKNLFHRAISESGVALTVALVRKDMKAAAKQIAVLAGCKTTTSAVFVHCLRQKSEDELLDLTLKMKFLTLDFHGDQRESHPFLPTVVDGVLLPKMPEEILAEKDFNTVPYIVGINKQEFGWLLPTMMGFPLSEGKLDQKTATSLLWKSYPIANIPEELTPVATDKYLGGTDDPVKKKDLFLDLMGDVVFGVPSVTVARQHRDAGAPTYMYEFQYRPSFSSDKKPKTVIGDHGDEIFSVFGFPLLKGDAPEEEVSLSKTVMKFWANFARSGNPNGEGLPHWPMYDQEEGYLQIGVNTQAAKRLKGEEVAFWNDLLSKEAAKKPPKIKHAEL
Method in brief: (§4)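 Porcine liver esterase with substrate at 10 µM in 89 mM potassium phosphate pH 7.4, 37 °C. Reaction started by adding compound. Aliquots taken at 0, 15, 30 and 60 min and quenched with acetonitrile. After centrifugation at 4 °C, percent remaining quantified by LC/MS/MS.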

Liver carboxylesterase [32] = target: T1, Liver carboxylesterase; assay: Stability assessed as porcine liver esterase-mediated drug degradation by measuring compound remaining level in pH 7.4 potassium phosphate buffer at 10 uM incubated for 0.25 hrs by LC/MS/MS; format: ADME, tissue-based; details: pig, read-out: Stability; method in brief: as §4
Liver carboxylesterase [33] = target: T1, Liver carboxylesterase; assay: Stability assessed as porcine liver esterase-mediated drug degradation by measuring compound remaining level in pH 7.4 potassium phosphate buffer at 10 uM incubated for 1 hr by LC/MS/MS; format: ADME, tissue-based; details: pig, read-out: Stability; method in brief: as §4
[34] = Chemical stability of the compound in pH 7.4 potassium phosphate buffer at 10 uM incubated for 0.25 hrs by LC/MS/MS method; format: physicochemical; details: read-out: Stability; method in brief: as §3

SMILES: CCCNC(=O)c1cn2ncnc(N(COP(=O)([O-])O)c3cc(C(=O)NC4CC4)ccc3C)c2c1C.[Na+]
- half-life [1]: < 0.25 h
- half-life [2]: < 0.25 h
- half-life [3]: 20 h

SMILES: CCCN(C(=O)OCOC(=O)/C=C/C(=O)O)C(=O)c1cn2ncnc(Nc3cc(C(=O)NC4CC4)ccc3C)c2c1C
- Stability [4]: Stable
- Stability [5]: Stable

SMILES: CCCNC(=O)c1cn2ncnc(Nc3cc(C(=O)NC4CC4)ccc3C)c2c1C [BMS-582949]
- ED50 (Rattus norvegicus [7]): 0.88 mg
- AUC at 24 h [8]: 23 µM·h
- inhibition in vivo at 1 mg/kg (Rattus norvegicus [9]): 27%
- Cmax [10]: 4300 nM
- AUC at 24 h [11]: 7.6 µM·h
- bioavailability [12]: 31%
- inhibition in vivo at 3 mg/kg (Rattus norvegicus [13]): 35%
- bioavailability [14]: 16%
- AUC at 24 h [15]: 25.3 µM·h
- solubility [16]: 3 µg/mL (≈ 7.38 µM)
- F (Rattus norvegicus [17]): 4.3%
- Cmax [18]: 800 nM
- solubility [19]: 280 µg/mL (≈ 689 µM)
- Cmax [20]: 3000 nM
- AUC at 24 h [21]: 3 µM·h
- Drug uptake (Caco-2 [22]): Active
- Cmax [23]: 1000 nM
- AUC at 24 h [24]: 6.7 µM·h
- Drug uptake (Caco-2 [25]): Active
- bioavailability [26]: 55%
- AUC at 24 h [27]: 4.2 µM·h

Second part, the molecule after the results:

- Stability [6]: Stable
- Stability [5]: Unstable
SMILES: CCCN(C(=O)OCOP(=O)(O)O)C(=O)c1cn2ncnc(Nc3cc(C(=O)NC4CC4)ccc3C)c2c1C

- Drug uptake (Caco-2 [28]): Active
- remaining at 0.5 h, 10 µM [29]: 93%
- remaining at 1 h, 10 µM [30]: 75%
- remaining at 0.5 h, 10 µM (Liver carboxylesterase [31]): 6.9%
- remaining at 0.25 h, 10 µM (Liver carboxylesterase [32]): 8.2%
- remaining at 1 h, 10 µM (Liver carboxylesterase [33]): 5.8%
- remaining at 0.25 h, 10 µM [34]: 100%
SMILES: CCCN(C(=O)OCOC(=O)Cc1ccc(O)cc1)C(=O)c1cn2ncnc(Nc3cc(C(=O)NC4CC4)ccc3C)c2c1C

- half-life [1]: < 0.25 h
- half-life [2]: < 0.25 h
- half-life [3]: 257 h
SMILES: CCCNC(=O)c1cn2ncnc(Nc3cc(C(=O)N(COP(=O)(O)O)C4CC4)ccc3C)c2c1C.CCN(C(C)C)C(C)C

- half-life [1]: < 0.25 h
- half-life [2]: < 0.25 h
- half-life [3]: 54 h
SMILES: CCCN(COP(=O)(O)O)C(=O)c1cn2ncnc(Nc3cc(C(=O)NC4CC4)ccc3C)c2c1C.CCN(C(C)C)C(C)C

Reference: ChEMBL document CHEMBL3621120, “Discovery of ((4-(5-(Cyclopropylcarbamoyl)-2-methylphenylamino)-5-methylpyrrolo[1,2-f][1,2,4]triazine-6-carbonyl)(propyl)carbamoyloxy)methyl-2-(4-(phosphonooxy)phenyl)acetate (BMS-751324), a Clinical Prodrug of p38α MAP Kinase Inhibitor” (J Med Chem, 2015)
